From PubChem BioAssay
Hits are enriched below; roughly 3.8% of the tested compounds scored in any of these assays.
Kir21 inh: blocks the mouse Kir2.1 inward-rectifier potassium channel. AID 1672. B-score at 10 µM. P35561. 310,000 tested, 0.85% active. HEK293-Kir2.1, FluxOR thallium flux fluorescence; active compounds read low;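 active = fluorescence ratio B-score at or below minus 3 SD of library scores, with starting-brightness B-score within 2 SD, cut at about -4.2 in these data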;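 also: channel flux triggered by added potassium and thallium sulfate stimulus; B-score of peak minus minimum fluorescence over baseline after thallium stimulus; more negative B-score means stronger Kir2.1 block with less thallium influx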
KCNK3 block: human KCNK3 channel inhibition, primary screen; CHO-KCNK3 thallium flux, FluxOR fluorescence; active compounds read low; 340,000 tested, 0.84% active; B-score at 10 µM;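 active = B-score under library mean minus 4 SD, starting fluorescence ratio at most library mean plus 5 SD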;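 also: more negative B-score means stronger inhibition of thallium flux through KCNK3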
Target sequence (O14649 whole entry, looked up): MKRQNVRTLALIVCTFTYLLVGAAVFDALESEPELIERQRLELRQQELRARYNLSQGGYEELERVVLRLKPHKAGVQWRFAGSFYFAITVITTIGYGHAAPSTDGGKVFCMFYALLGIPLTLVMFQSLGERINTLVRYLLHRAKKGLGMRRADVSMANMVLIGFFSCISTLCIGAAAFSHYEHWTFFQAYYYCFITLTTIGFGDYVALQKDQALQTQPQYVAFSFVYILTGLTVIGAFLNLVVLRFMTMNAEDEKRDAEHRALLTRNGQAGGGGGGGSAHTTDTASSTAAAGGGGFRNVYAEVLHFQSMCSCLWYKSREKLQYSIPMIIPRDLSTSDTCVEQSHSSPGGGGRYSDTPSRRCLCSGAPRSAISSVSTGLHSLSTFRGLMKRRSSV
KCNQ1 inh: human KCNQ1 channel inhibition | P51787 | CHO-K1 KCNQ1, FluxOR thallium flux fluorescence; active compounds read high | B-score at 10 µM | 310,000 tested, 1.3% active | AID 2642;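 active = compounds whose thallium flux B-score, printed positive for inhibition, exceeds three library SD while starting fluorescence stays within three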;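 also: channel opened by potassium depolarization with thallium stimulus after 20 min compound exposure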
KCNK9 inh: inhibitors of human KCNK9 two-pore domain potassium channel; Q9NPC2; HEK293 KCNK9, FluxOR thallium flux fluorescence; active compounds read low; B-score at 10 µM; 310,000 tested, 1.2% active; AID 488922;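 active = ratio B-score over 3 SD below the library mean, with starting fluorescence within 5 SD of its mean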;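 also: negative B-score means less thallium flux so channel inhibition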
Target sequence (Q9NPC2 whole entry, looked up, the tested form may be a part): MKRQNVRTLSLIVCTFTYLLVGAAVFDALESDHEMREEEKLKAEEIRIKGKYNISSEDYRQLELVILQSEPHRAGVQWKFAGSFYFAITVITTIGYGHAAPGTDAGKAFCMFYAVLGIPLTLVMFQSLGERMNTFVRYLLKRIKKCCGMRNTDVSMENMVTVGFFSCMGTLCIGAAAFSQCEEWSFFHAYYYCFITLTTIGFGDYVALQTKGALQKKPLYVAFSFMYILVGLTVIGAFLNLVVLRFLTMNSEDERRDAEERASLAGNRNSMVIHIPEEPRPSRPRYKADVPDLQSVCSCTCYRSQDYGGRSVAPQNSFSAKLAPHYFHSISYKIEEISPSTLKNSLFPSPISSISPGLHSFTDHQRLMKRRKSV
hERG rescue: hERG (human) protection from proarrhythmic block; CHO-hERG, FluxOR thallium flux, dofetilide IC70 present; activation (rescue from dofetilide block), less the hit threshold, % at 10 µM; 310,000 tested, 0.51% active;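 active = activation above the mean of controls blocked by dofetilide plus 5 SD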;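 also: thallium influx through hERG after potassium depolarization seen as dye fluorescence rise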
KCNQ1 pot: potentiators or activators of human KCNQ1 potassium channel; 310,000 tested, 0.35% active; CHO-K1 KCNQ1, thallium flux FluxOR fluorescence; active compounds read high; B-score at 10 µM; P51787; AID 2648;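 active = fluorescence ratio B-score, a plate-corrected score, at least three library SD, with initial intensity B-score within 5 SD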
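Medium – assay buffer, equal DMSO in all wells · Material – CHO-K1 cell line with stable KCNQ1 potassium channel expression · Signal – kinetic FluxOR thallium fluorescence, 10-s 1-Hz baseline, 110-s post-stimulus read · Compound – single concentration per compound, DMSO matched to controls · Schedule – 37 °C overnight plating, 90-min dark dye load, 20-min compound pretreatment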
KCNQ1 block val: confirmation of human KCNQ1 potassium channel inhibitors; KCNQ1 cell line, FluxOR thallium flux fluorescence; 1,600 tested, 93% active; inhibition, % at 10 µM; AID 588353; shares compounds with KCNQ1 inh;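 active = primary screen active, with duplicate mean exceeding buffer control mean plus 3 SD of buffer wells, cut at about 28% in these data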;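 also: 0% = buffer control ratio and 100% = XE991 inhibitor control ratio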
CHO KCNQ1 ctr: counter-screen for KCNQ1 inhibitors: effect in parental CHO cells; shares compounds with KCNQ1 inh; parental CHO-K1, FluxOR thallium flux fluorescence ratio; active compounds read low; zero means no signal rise above baseline; fluorescence ratio (Tl flux) at 10 µM; 1,600 tested, 21% active;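 active = mean of duplicate thallium-flux fluorescence ratios in parental host cells more than 5 SD below the buffer control mean, cut at about 0.38 in these data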;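 also: ratio is peak minus minimum fluorescence divided by baseline fluorescence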
KCNQ1 ephys val: confirmation of human KCNQ1 potassium channel inhibitors by electrophysiology. 490 tested, 20% active. KCNQ1-CHO cells, automated patch clamp current. shares compounds with KCNQ1 inh. calls only at 10 µM;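 active = KCNQ1 current drop exceeding 3 SD of negative control wells, seen in both duplicate runs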;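 also: steady state current during a 2 s step from -80 to +40 mV; negative values mean current inhibition and positive values mean potentiation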
KCNQ2 inh: selectivity of KCNQ1 inhibitors: inhibition of rat KCNQ2 channel | shares compounds with KCNQ1 inh | KCNQ2 cells, FluxOR thallium flux fluorescence | inhibition, % at 10 µM | 1,600 tested, 71% active | AID 651746;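 active = mean percent inhibition of the KCNQ2 thallium signal more than 5 SD above the buffer-only control wells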;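 also: KCNQ2 expressed in CHO cells; 0% = buffer control wells and 100% = XE-991 inhibitor control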
KCNQ1-KCNE1 inh: selectivity of KCNQ1 inhibitors: inhibition of human KCNQ1/KCNE1 channel; 1,600 tested, 77% active; AID 652147; shares compounds with KCNQ1 inh; KCNQ1/KCNE1 cells, FluxOR thallium flux fluorescence; inhibition, % at 10 µM;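 active = mean percent inhibition of duplicate wells above the buffer-only control mean plus 3 SD of those controls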;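 also: 0% = buffer only wells and 100% = XE-991 inhibitor control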
KCNK9 block conf: human KCNK9 inhibitor confirmation. shares compounds with KCNK9 inh. HEK293 KCNK9 cells, FluxOR thallium flux fluorescence. inhibition, % at 10 µM. 4,900 tested, 43% active. AID 492992;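 active = thallium signal inhibited by more than 5 SD of the compound-free buffer control wells, on both duplicate plates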;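 also: 0% = assay buffer control wells without compound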
Kir21 sel: tests whether KCNK9 modulators also affect mouse Kir2.1; AID 492993; Kir2.1 cells, FluxOR thallium flux fluorescence; inhibition, % at 10 µM; shares compounds with KCNK9 inh; 4,900 tested, 4% active;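 active = thallium signal drop more than 5 SD beyond the mean of the no-compound control wells, seen in both duplicate plates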;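 also: signal is fluorescence rise after thallium addition divided by baseline fluorescence; plate controls were assay buffer only for no effect and full block by chlorpromazine control for full effect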
HEK293 Tl ctr: second counter-screen for KCNK9 modulators: effect in non-induced cells | shares compounds with KCNK9 inh | non-induced KCNK9-HEK293, FluxOR thallium flux | inhibition, % at 10 µM | 4,900 tested, 40% active | AID 492997;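 active = thallium signal drop beyond 5 SD of the untreated control mean, on both duplicate plates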;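 also: plate controls were buffer only IC0 wells for no effect and SID17386958 at its maximal inhibitory level for full effect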
An asterisk follows results filed as active; i = inactive; . = no result given; + = active, no number.

SMILES | Kir21 inh | KCNK3 block | KCNQ1 inh | KCNK9 inh | hERG rescue | KCNQ1 pot | KCNQ1 block val | CHO KCNQ1 ctr | KCNQ2 inh | KCNQ1-KCNE1 inh | KCNK9 block conf | Kir21 sel | HEK293 Tl ctr | others
Cc1ccc(SCCNC(=S)Nc2ccc(C)c(C)c2)cc1 | -0.5 | i | 8* | i | -17.1 | i | 100.0* | 0.447 | i | 98.0%* | i | i | i | KCNQ1 ephys val=i
N#Cc1c(N2CCN(C(=O)c3ccccc3Cl)CC2)nc(-c2ccccc2)c2c1CCCC2 | 2.08 | i | 8* | i | -10.6 | i | 92.5* | 0.342* | 102.3%* | 117.0%* | i | i | i
Cc1cc(F)ccc1S(=O)(=O)N1CCC2(CC1)OCCN2S(=O)(=O)c1cccs1 | -0.03 | i | i | i | -9.6 | i | . | . | . | . | . | . | .
CCC(Oc1ccccc1)C(=O)Nc1ccccc1N1CCCCC1 (centres undefined) | -0.15 | i | 6* | -14.6* | -9.7 | i | 121.0* | 0.453 | 99.0%* | 143.0%* | 50.0%* | i | 41.0%* | KCNQ1 ephys val=i
CCOC(=O)c1cnc2ccc(OCC)cc2c1N(C)Cc1ccccc1 | -1.69 | i | 6* | i | -12.0 | i | 148.0* | 0.336* | 153.7%* | 198.0%* | i | i | 23.0%*
CCN(CC)CCn1c2c(c(SCC(=O)NCc3ccccc3)nc1=O)CCC2 | 0.81 | i | i | i | -8.9 | i | . | . | . | . | . | . | .
Clc1ccc(-c2cc3ccccc3nc2N2CCOCC2)cc1 | 1 | i | 11* | i | -14.1 | i | 130.0* | 0.467 | 97.7%* | 182.0%* | i | i | 28.0%*
COc1cc2ccccc2cc1C(=O)Nc1ccccc1N1CCCC1 | -0.48 | i | 20* | -8.99* | -14.0 | i | 99.0* | 0.456 | 81.7%* | 110.0%* | 35.0%* | i | 34.0%* | KCNQ1 ephys val=i
CCOC(=O)c1ccc(-n2c(C)nc3c(cnn3-c3ccc(Cl)cc3)c2=O)cc1 | -0.6 | i | i | i | -6.8 | i | . | . | . | . | . | . | .
O=S(=O)(c1ccc(Cl)cc1)N1CCN=C1SCc1cccc(Cl)c1 | -3.94 | i | i | i | -7.1 | i | . | . | . | . | . | . | .
CC(C)CC(=O)Nc1cccc(-c2csc(-c3ccccc3)n2)c1 | -0.47 | i | 18* | -13.8* | -12.5 | i | 148.0* | 0.346* | i | + | 67.0%* | i | 31.5%*
Nc1c(C(=O)c2ccccc2)sc2nsc(SCCN3CCCC3)c12 | -3.48 | i | 8* | i | -26.4 | i | 107.5* | 0.208* | i | 143.5%* | 45.0%* | 35.5%* | 73.0%*
CCCn1nnc(NC(=O)Cc2ccccc2)n1 | -0.44 | i | i | i | -8.3 | i | . | . | . | . | . | . | .
CCOc1cc(C(C(=O)NCC2CCCO2)N(C(=O)Cn2nnc3ccccc32)c2ccccc2OC)ccc1O (centres undefined) | 1.08 | i | i | i | -8.2 | i | . | . | . | . | . | . | .
CCN(CC)S(=O)(=O)c1ccc(C)c(NC(=S)Nc2cccc(S(=O)(=O)N3CCCCCC3)c2)c1 | -2.71 | i | 6* | i | -20.8 | i | 85.5* | 0.402 | 86.7%* | 89.0%* | i | i | i
CC(=O)c1c(C)[nH]c(C(=O)COC(=O)c2c(-c3ccccc3)noc2C)c1C | . | i | . | . | . | . | . | . | . | . | . | . | .
Cc1cccc(N2CCN(C(=O)C(Cc3ccccc3)n3cccc3)CC2)c1C (centres undefined) | -1.73 | i | 9* | -9.85* | -13.1 | i | 140.5* | 0.311* | 126.0%* | + | 49.0%* | i | 36.0%*
CCCNC(=O)c1ccccc1NC(=O)c1ccccc1N(C)S(=O)(=O)c1ccc(C)cc1 | 0.3 | i | i | i | -6.8 | i | . | . | . | . | . | . | .
CCc1cccc(OCC(=O)Nc2ccc(C)c(S(=O)(=O)N3CCCCCC3)c2)c1 | -0.34 | i | 10* | i | -6.1 | i | 121.5* | 0.454 | 116.3%* | 106.5%* | i | i | 33.0%* | KCNQ1 ephys val=i
CSC1=NS(=O)(=O)c2c(C)nn(C)c2S1 | -2.92 | i | i | i | -12.5 | i | . | . | . | . | . | . | .
CC1Cc2nc(SCC(=O)N3CCN(c4ccccc4)CC3)n(CCc3ccccc3)c(=O)c2S1 (centres undefined) | 2.29 | i | 8* | i | -26.3 | i | 70.0* | 0.438 | 84.0%* | 175.0%* | i | i | i
O=C(Nc1ccccc1Cl)c1sccc1-c1ccccc1 | -0.1 | i | 6* | -9.66* | -4.5 | i | + | 0.349* | i | i | 34.0%* | i | 30.0%*
O=C(OCC(=O)N(C1CCCCC1)C1CCCCC1)c1ccccc1O | 0.96 | i | 7* | -9.43* | -7.0 | i | 116.0* | 0.396 | 123.7%* | 179.0%* | 37.0%* | i | 23.5%* | KCNQ1 ephys val=+
CCOc1ccc(C2C(C(=O)c3ccco3)=C(O)C(=O)N2Cc2cccnc2)cc1 (centres undefined) | 0.4 | i | i | i | -8.9 | i | . | . | . | . | . | . | .
Cc1ccc(-c2ccc(OC(=O)c3ccc(=O)[nH]c3)c(C)c2)cc1 | -0.75 | i | i | i | -4.7 | i | . | . | . | . | . | . | .
Cc1cc(C)nc(NC(=NCCc2c[nH]c3ccccc23)NC(=O)Nc2ccccc2)n1 | 0.03 | i | 7* | i | 0.4 | i | 134.0* | 0.38* | 87.3%* | 199.0%* | i | i | i
CCOC(=O)N1CCN(C(=O)CSc2nc3c([nH]c4ccccc43)c(=O)n2CC)CC1 | 1.86 | i | i | i | 2.9 | i | . | . | . | . | . | . | .
